Results on ten molecules are retold here after PubChem BioAssay.

Activity calls are given as the source filed them.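 How the source made its calls, unless noted: active means viability at or below 30% in both replicate assays; inconclusive means viability at or below 30% in just one of the two assays; inactive means the rest.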

The nature of assay [1]: Her2 expression decrease, cell viability multiplex – SKBR3 breast tumor cells, AlphaScreen, ATP viability, primary screen (AID 461;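 active means Her2 level under about 52% in both replicate screens, with viability over 70% of control, limit read from the data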;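 on Her2 level: lower value means less Her2 protein in the cells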;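 on viability: percent of carrier control wells set as 100% viability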). Particulars: SKBR3 Her2 protein level, 18-24 h, measured here: SKBR3 viability, ATP luminescence, at 10 µM. (Alpha assays give light when donor and acceptor beads are brought close together.)
Assay [2] has as its target Receptor tyrosine-protein kinase erbB-2 (Homo sapiens) (UniProt P04626). The assay is described as above. The note with it: 18-24 h, at 10 µM, stronger effect = lower value.
A short description of assay [3]: reduced viability of SK-BR-3 breast cancer cells – cell-based, 24 h, human, pilot screen (AID 572;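 active means viability at or below 10% of carrier control in both of two separate runs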;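 further: compound exposure lasted between 18 and 24 h rather than exactly 24 h; 100% = carrier-treated control wells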). Particulars: SK-BR-3 viability, CellTiter-Glo luminescence, at 10 µM, stronger effect = lower value.
Assay [4] in a line: HUVEC growth inhibition – cell-based, human, primary screen (AID 575).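 Further: 100% = median of untreated cell wells with 0.1% DMSO on each plate.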 The note with it: HUVEC proliferation, CellTiter-Glo luminescence, 72 h; at 10 µM; stronger effect = lower value. In a few lines: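 Test system: primary human umbilical vein endothelial cells. Quantity: 1250 cells/well. Compound: single 10 µM dose, 0.1% DMSO, from 5x medium stock. Timing: 72 h treatment at 37 °C. Detection: ATP-based CellTiter-Glo luminescent read. Benchmarks: vehicle and MePR control wells. Format: 384-well plates coated with collagen.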

Assay [5] in a line: H69AR cell proliferation blockers – human, duplicate replicates, primary screen (AID 580;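 active means viability at or under a set limit in both replicates, limit being median viability minus 3 SD, cut at about 48% in these data, passing the limit was not always enough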;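 further: 100% = mean luminescence of untreated wells and 0% = no signal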). Particulars: H69AR lung tumor cells viability, ATP luminescence, 72 h; at 10 µM; stronger effect = lower value.
Assay [6] can be described thus: MRP1 drug-resistance reversers in H69AR cells – cell-based, doxorubicin co-treatment, pilot screen (AID 601;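 active means viability loss from added drug above about 55%, and viability with drug at most 40%, in both replicates, limit read from the data, passing the limit was not always enough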). Particulars: CellTiter-Glo, 72 h, at 10 µM; for differential viability (reversal): stronger effect = higher value.
A short description of assay [7]: yeast transport mutant growth inhibition pilot in 384-well plates, post-Golgi transport modulator project (AID 636; in the data active means inhibition above about 31%). The note with it: absorbance 615 nm, about 18 h, stronger effect = higher value.
Assay [8] can be described thus: growth suppression of yeast trafficking mutant, preliminary HTS, modulators of trafficking downstream of Golgi apparatus project, 1536-format plate, OD 615 nm (AID 637; in the data active means inhibition above about 30%). Particulars: yeast transport mutant growth, absorbance 615 nm, 18 h; stronger effect = higher value.
[9] abbreviates: H69AR cells + 2 uM doxorubicin, measured here: viability with 2 uM doxorubicin, stronger effect = lower value.
The mark [10] stands for this setting: H69AR cells, compound alone cytotoxicity.

Receptor tyrosine-protein kinase erbB-2 (Homo sapiens), sequence (P04626 whole entry, looked up): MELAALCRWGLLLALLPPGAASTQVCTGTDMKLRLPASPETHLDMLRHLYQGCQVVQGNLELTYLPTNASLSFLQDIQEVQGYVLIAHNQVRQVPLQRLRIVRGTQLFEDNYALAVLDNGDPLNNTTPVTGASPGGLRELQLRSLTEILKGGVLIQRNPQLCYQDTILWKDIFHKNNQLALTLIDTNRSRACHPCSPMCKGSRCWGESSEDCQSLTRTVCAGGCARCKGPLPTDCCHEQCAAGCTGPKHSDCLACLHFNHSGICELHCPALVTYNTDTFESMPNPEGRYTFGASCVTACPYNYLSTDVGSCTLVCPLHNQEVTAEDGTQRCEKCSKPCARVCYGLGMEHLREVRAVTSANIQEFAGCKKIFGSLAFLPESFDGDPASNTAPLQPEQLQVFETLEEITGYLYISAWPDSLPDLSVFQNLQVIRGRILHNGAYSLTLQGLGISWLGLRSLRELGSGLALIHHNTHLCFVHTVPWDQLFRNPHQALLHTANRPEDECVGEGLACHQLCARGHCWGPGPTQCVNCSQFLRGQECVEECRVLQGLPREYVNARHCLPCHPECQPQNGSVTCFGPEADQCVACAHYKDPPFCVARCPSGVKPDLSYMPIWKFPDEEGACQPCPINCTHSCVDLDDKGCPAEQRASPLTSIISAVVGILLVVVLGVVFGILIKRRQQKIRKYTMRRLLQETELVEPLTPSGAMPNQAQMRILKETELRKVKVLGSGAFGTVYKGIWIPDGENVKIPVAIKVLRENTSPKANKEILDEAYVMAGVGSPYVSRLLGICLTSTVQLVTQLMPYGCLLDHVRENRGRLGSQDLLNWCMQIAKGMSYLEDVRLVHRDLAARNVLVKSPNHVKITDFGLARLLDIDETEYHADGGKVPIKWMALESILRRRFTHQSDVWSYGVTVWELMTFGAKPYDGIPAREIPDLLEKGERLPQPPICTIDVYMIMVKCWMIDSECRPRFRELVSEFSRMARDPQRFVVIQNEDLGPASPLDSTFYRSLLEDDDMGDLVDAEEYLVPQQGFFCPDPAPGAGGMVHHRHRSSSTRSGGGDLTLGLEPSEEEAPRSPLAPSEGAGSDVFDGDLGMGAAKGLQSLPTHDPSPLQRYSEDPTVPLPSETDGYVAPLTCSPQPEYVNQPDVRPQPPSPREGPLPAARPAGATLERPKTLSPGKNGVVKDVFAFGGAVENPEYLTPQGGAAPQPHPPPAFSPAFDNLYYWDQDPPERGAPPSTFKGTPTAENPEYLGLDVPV

A word on the viability: it is a read-out of living cells in per cent, often relative to untreated cells. As a reminder, the inhibition is the drop in the measured response relative to a control, in per cent. Regarding `CC(=O)Nc1c(Cl)n(C(C)=O)c2ccccc12`, the viability in assay [1] is 85%; in assay [3], 85% (inactive); in assay [4] it was 71.6% (inactive); in assay [5] it was 84% (inactive); in assay [6] (setting [9]) it was 90.4%; in assay [6] (setting [10]), 84%. The Her2 level in assay [2] is 65% (inactive). Further, the differential viability (reversal) in assay [6] (H69AR cells + 2 uM doxorubicin) is -6.37% (inactive). For the same molecule, the inhibition in assay [7] was -7.57% (inactive); in assay [8] it was 5.5% (inactive).
As for `CCOC(=O)C(C)On1c(SC(C)C(=O)OCC)nc2ccccc2c1=O` (stereo not given), the viability is 131% in assay [1]; 131% (inactive) in assay [3]; 93.4% (inactive) in assay [4]; 82.1% (inactive) in assay [5]; 102% in assay [6] (setting [9]); 82.1% in assay [6] (setting [10]). The Her2 level in assay [2] was 102% (inactive). Moreover, the differential viability (reversal) in assay [6] (H69AR cells + 2 uM doxorubicin) is -19.7% (inactive). For the same molecule, the inhibition in assay [7] is -3.68% (inactive); in assay [8], -6.61% (inactive).
As for `Cc1ccc2c(c1C)NC(C)CC2C` (stereo not given), the viability in assay [1] is 100%; in assay [3], 100% (inactive); in assay [4] it was 103% (inactive); in assay [5], 97.2% (inactive); in assay [6] (setting [9]) it was 88.2%; in assay [6] (setting [10]), 97.2%. Moreover, in assay [2], the Her2 level is 82% (inactive). Besides, the differential viability (reversal) in assay [6] (H69AR cells + 2 uM doxorubicin) is 8.96% (inactive). In addition, the inhibition in assay [7] is -0.39% (inactive); in assay [8] it was -0.73% (inactive).
With `Cc1ccc(NC(=O)CSc2nnc(CNC(=O)c3c(F)cccc3Cl)o2)cc1`, the viability was 80% in assay [1]; 80% (inactive) in assay [3]; 98% (inactive) in assay [4]; 95.7% (inactive) in assay [5]; 96.5% in assay [6] (setting [9]); 95.7% in assay [6] (setting [10]). The Her2 level in assay [2] is 98% (inactive). The differential viability (reversal) in assay [6] (H69AR cells + 2 uM doxorubicin) is -0.775% (inactive). Also, the inhibition in assay [7] is -0.51% (inactive); in assay [8] it was -6.83% (inactive).
Consider `Cc1ccc(-c2cc(C(F)(F)F)n3ncc(C(=O)O)c3n2)cc1`, for which the viability is 91% in assay [1]; 91% (inactive) in assay [3]; 113% (inactive) in assay [4]; 99.7% (inactive) in assay [5]; 92.4% in assay [6] (setting [9]); 99.7% in assay [6] (setting [10]). In addition, the Her2 level in assay [2] was 90.5% (inactive). Further, in assay [6] (H69AR cells + 2 uM doxorubicin), the differential viability (reversal) was 7.33% (inactive). The inhibition in assay [7] was -7.87% (inactive); in assay [8], 0.48% (inactive).
Regarding `CCCCn1c(SCC(=O)Nc2ccc(OC)cc2)nc2ccc(N3CCOCC3)cc2c1=O`, the viability in assay [1] is 94.5%; in assay [3], 94.5% (inactive); in assay [4], 72.4% (inactive); in assay [5], 89.6% (inactive); in assay [6] (setting [9]), 89%; in assay [6] (setting [10]), 89.6%. Besides, the Her2 level in assay [2] was 86% (inactive). Further, the differential viability (reversal) in assay [6] (H69AR cells + 2 uM doxorubicin) is 0.605% (inactive). The results for the inhibition in assay [7] and in assay [8] were -2.8% (inactive) and 0.16% (inactive), respectively.
Turning to `Cc1oc(-c2ccccc2)cc1C(N)=O`, the viability is 103% in assay [1]; 103% (inactive) in assay [3]; 92.3% (inactive) in assay [4]; 100% (inactive) in assay [5]; 80.3% in assay [6] (setting [9]); 100% in assay [6] (setting [10]). Further, the Her2 level in assay [2] was 78.5% (inactive). For the same molecule, in assay [6] (H69AR cells + 2 uM doxorubicin), the differential viability (reversal) is 20% (inactive). In addition, the values for the inhibition in assay [7] and in assay [8] were -0.79% (inactive) and -2.9% (inactive), respectively.
With `COCCN1CCN(c2c(C)c(C)nc3cc(-c4cccc(OC)c4)nn23)CC1`, the viability in assay [1] was 100%; in assay [3], 100% (inactive); in assay [4], 91.1% (inactive); in assay [5], 95.4% (inactive); in assay [6] (setting [9]) it was 82.7%; in assay [6] (setting [10]), 95.4%. The Her2 level in assay [2] is 83.5% (inactive). For the same molecule, the differential viability (reversal) in assay [6] (H69AR cells + 2 uM doxorubicin) was 12.7% (inactive). Further, the inhibition in assay [7] is -5.45% (inactive); in assay [8], -1.43% (inactive).
As to `COc1ccc(S(=O)(=O)N(C)c2ccc(C(=O)N3CCOCC3)cc2)cc1`, the viability in assay [1] is 79.5%; in assay [3], 79.5% (inactive); in assay [4], 94.4% (inactive); in assay [5], 95.2% (inactive); in assay [6] (setting [9]), 91.5%; in assay [6] (setting [10]) it was 95.2%. In assay [2], the Her2 level is 89.5% (inactive). Moreover, the differential viability (reversal) in assay [6] (H69AR cells + 2 uM doxorubicin) was 3.61% (inactive). Also, the results for the inhibition in assay [7] and in assay [8] were -0.92% (inactive) and 1.8% (inactive), respectively.
On to `Cc1ccc(S(=O)(=O)N2CCN(C(=O)CN3C(=O)NC4(CCOc5ccccc54)C3=O)CC2)cc1` (stereo not given), for which the viability in assay [1] was 98.5%; in assay [3], 98.5% (inactive); in assay [4], 102% (inactive); in assay [5], 101% (inactive); in assay [6] (setting [9]), 99.8%; in assay [6] (setting [10]), 101%. In assay [2], the Her2 level is 108% (inactive). Besides, the differential viability (reversal) in assay [6] (H69AR cells + 2 uM doxorubicin) was 1.57% (inactive). For the same molecule, the inhibition in assay [7] is 4.08% (inactive); in assay [8], -1.09% (inactive).
